This passage reports inhibition and IC50 results from ChEMBL document CHEMBL4257549, “Design, synthesis and biological evaluation of benzimidazole-rhodanine conjugates as potent topoisomerase II inhibitors” (Medchemcomm, 2018).

pIC50: −log10 of the molar value. Activity calls are given as the source filed them. The calls are words filed in the database; no cut-off is given here.

For test [1], the species on record is Homo sapiens. As to the kind of experiment: Inhibition of human topoisomerase 2-mediated pBR322 DNA relaxation at 10 uM after 30 mins by agarose gel electrophoresis.
The next test has as its system HL-60. As to the kind of experiment: Cytotoxicity against human HL60 cells after 48 hrs by MTT assay. In kind it is functional, cell-based. Particulars: HL-60, 48 h. The procedure, abridged:
(§1)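 Cells seeded at 5000 per well, left overnight, then exposed to compound at 0–50 μM for 48 h. MTT (20 μL of 2.5 mg mL−1) added for a further 4 h at 37 °C, formazan dissolved in DMSO, absorbance read at 570 nm. Quadruplicate wells, N > 2 determinations, mean IC50 taken as the concentration reducing cell number to 50%.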
(Formazan colour is commonly taken as a measure of viable cells.)

The subject of a further test is PC-3. As to the kind of experiment: Cytotoxicity against human PC3 cells after 48 hrs by MTT assay. In kind it is functional, cell-based. The conditions noted are these: PC-3, 48 h. The procedure, abridged:
as §1

The species named for test [2] is Homo sapiens. The experiment in a line: Inhibition of human topoisomerase 2-mediated pBR322 DNA relaxation at 50 uM after 30 mins by agarose gel electrophoresis. The procedure, abridged: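 Relaxation of 200 ng supercoiled pBR322 by 1 U Topo II (TopoGEN) in 20 μL buffer: 50 mM Tris-HCl pH 8.0, 150 mM NaCl, 10 mM MgCl2, 2 mM ATP, 0.5 mM DTT, 30 μg/mL BSA. Incubated 30 min at 37 °C, stopped with sarcosyl/glycerol dye. Products run on 1% agarose in TAE (1.5 h, 75 V), Ged Red stained, UV imaged; etoposide positive control.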

For another test, the system named is Raji. As to the kind of experiment: Cytotoxicity against human Raji cells after 48 hrs by MTT assay. In kind it is functional, cell-based. The essentials:
as §1

Test [3] deals with T1, DNA topoisomerase 1 (Homo sapiens) (UniProt P11387).
T1 sequence (whole entry): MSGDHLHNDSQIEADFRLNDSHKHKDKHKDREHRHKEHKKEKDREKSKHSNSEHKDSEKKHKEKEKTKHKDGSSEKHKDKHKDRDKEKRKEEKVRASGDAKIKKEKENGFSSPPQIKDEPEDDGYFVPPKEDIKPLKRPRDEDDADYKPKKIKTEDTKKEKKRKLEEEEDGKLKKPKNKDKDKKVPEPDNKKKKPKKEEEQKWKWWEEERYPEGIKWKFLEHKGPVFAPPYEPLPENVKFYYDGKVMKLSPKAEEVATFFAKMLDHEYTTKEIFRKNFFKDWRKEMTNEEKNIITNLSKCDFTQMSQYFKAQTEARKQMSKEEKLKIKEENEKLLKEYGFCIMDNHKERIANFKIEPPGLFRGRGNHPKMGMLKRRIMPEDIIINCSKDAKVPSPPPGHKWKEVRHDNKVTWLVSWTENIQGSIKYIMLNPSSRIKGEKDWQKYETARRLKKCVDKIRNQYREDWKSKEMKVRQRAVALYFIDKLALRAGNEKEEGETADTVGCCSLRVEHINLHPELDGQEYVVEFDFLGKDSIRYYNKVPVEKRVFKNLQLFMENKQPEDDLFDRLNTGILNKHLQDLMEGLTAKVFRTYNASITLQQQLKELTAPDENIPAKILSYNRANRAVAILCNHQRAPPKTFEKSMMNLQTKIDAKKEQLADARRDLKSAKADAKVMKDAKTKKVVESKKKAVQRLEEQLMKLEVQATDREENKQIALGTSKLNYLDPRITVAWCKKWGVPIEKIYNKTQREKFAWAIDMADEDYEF
As to the kind of experiment: Inhibition of topoisomerase 1 (unknown origin)-mediated pBR322 DNA relaxation at 50 uM after 30 mins by agarose gel electrophoresis. The procedure, abridged: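 Topo I relaxation of pBR322 with compound at 30 min, 37 °C, camptothecin positive control. Stopped with SDS/bromophenol blue/glycerol dye, run on 1% agarose in TAE for 1.5 h, Ged Red stained, UV visualized.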

Another test relates to MDA-MB-231. The experiment in a line: Cytotoxicity against human MDA-MB-231 cells after 48 hrs by MTT assay. In kind it is functional, cell-based. The conditions noted are these: MDA-MB-231, 48 h. The procedure, abridged: as §1
For another test, the system named is A549. The experiment in a line: Cytotoxicity against human A549 cells after 48 hrs by MTT assay. Particulars: A549, 48 h. In kind it is functional, cell-based. The essentials: as §1
A further test concerns HeLa. As to the kind of experiment: Cytotoxicity against human HeLa cells after 48 hrs by MTT assay. In kind it is functional, cell-based. The procedure, abridged:
as §1

The species named for test [4] is Homo sapiens. The experiment in a line: Inhibition of human topoisomerase 2-mediated pBR322 DNA relaxation at 20 uM after 30 mins by agarose gel electrophoresis.

As a reminder, the pIC50 is the IC50 on a negative log10 scale, so that one unit is a factor of ten. Low readings indicate a high IC50, high ones a low IC50. In the case of `O=C(O)CN1C(=O)/C(=C/c2nc3cc(Cl)ccc3n2Cc2ccccc2F)SC1=S`, the inhibition result in the test listed under Homo sapiens [1], in the test listed under Homo sapiens [2] and in the test filed under Homo sapiens [4] was “Active” in each case. The pIC50 was 6.06 in the test on HL-60; 5.46 in the test on PC-3; 5.56 in the test with Raji; 5.78 in the test on MDA-MB-231; 5.25 with A549; 5.02 in the test on HeLa. For the same molecule, the inhibition result in test [3] was “inactive”.

As for `COc1cc(Cn2c(/C=C3\SC(=S)N(CC(=O)O)C3=O)nc3ccccc32)cc(OC)c1`, the inhibition entry in the test listed under Homo sapiens [1] and in the test listed under Homo sapiens [4] was “Active” in each case. In addition, the pIC50 was 5.85 in the test on HL-60; 5.20 in the test with PC-3; 5.68 with Raji; 5.89 in the test with MDA-MB-231; 5.29 in the test on A549; 4.75 in the test on HeLa.

For the molecule `COc1ccc2c(c1)nc(/C=C1\SC(=S)N(CC(=O)O)C1=O)n2Cc1ccc(C)cc1`, the inhibition result in the test filed under Homo sapiens [1], in the test filed under Homo sapiens [2] and in the test listed under Homo sapiens [4] was “Active” throughout. Besides, the pIC50 in the test on HL-60 was 6.11; in the test on PC-3, 5.44; in the test on Raji, 5.75; in the test on MDA-MB-231, 5.91; in the test with A549 it was 5.25; in the test with HeLa it was 5.74. In addition, the inhibition result in [3] was “inactive”.

In the case of `Cc1ccc(Cn2c(/C=C3\SC(=S)N(CC(=O)O)C3=O)nc3cc(F)ccc32)cc1`, the inhibition entry in the test filed under Homo sapiens [1], in the test filed under Homo sapiens [2] and in the test filed under Homo sapiens [4] was “Active” each time. Moreover, the pIC50 is 5.93 with HL-60; 4.99 in the test on PC-3; 5.48 in the test on Raji; 5.18 in the test on MDA-MB-231; 4.86 in the test with A549; 5.62 with HeLa. Besides, the inhibition result in [3] was “inactive”.

With `CCn1c(/C=C2\SC(=S)N(CC(=O)O)C2=O)nc2ccccc21`, the pIC50 in the test on HL-60 is 5.67; with PC-3 it was 5.49; in the test with Raji, 5.25; in the test on MDA-MB-231, 5.73; with A549, 5.03; in the test on HeLa, 5.45. The inhibition entry in the test listed under Homo sapiens [2] is “Active”. Besides, the inhibition entry (in [3]; in the test listed under Homo sapiens [4]) was “inactive” each time.

Turning to `Cc1ccc(Cn2c(/C=C3\SC(=S)N(CC(=O)O)C3=O)nc3cc(Cl)ccc32)cc1`, the inhibition result in the test listed under Homo sapiens [1], in the test filed under Homo sapiens [2] and in the test filed under Homo sapiens [4] was “Active” each time. Further, the pIC50 with HL-60 is 5.57; with PC-3 it was 4.57; with Raji, 4.68; with MDA-MB-231 it was 4.86; in the test on A549, 4.41; in the test with HeLa, 4.67. Moreover, the inhibition entry in test [3] was “inactive”.

On to `O=C(O)CN1C(=O)/C(=C/c2nc3ccccc3n2CC(=O)c2ccc(F)cc2)SC1=S`, for which the inhibition result in the test filed under Homo sapiens [1] and in the test filed under Homo sapiens [4] was “Active” in each case. Also, the negative-log IC50 (pIC50) with HL-60 was 5.40; with PC-3, 5.01; in the test with Raji, 5.08; with MDA-MB-231, 5.20; with A549, 4.89; in the test with HeLa, 4.83. The inhibition entry in test [3] is “inactive”.

Consider `O=C(O)CN1C(=O)/C(=C/c2nc3ccccc3n2Cc2ccc(F)cc2F)SC1=S`, for which the pIC50 was 5.19 in the test with HL-60; 4.66 in the test on PC-3; 5.05 in the test with Raji; 4.94 in the test with MDA-MB-231; 4.89 with A549; 4.58 in the test on HeLa. Moreover, the inhibition result in the test filed under Homo sapiens [2] was “Active”. Further, the inhibition entry (in [3]; in the test filed under Homo sapiens [4]) was “inactive” each time.

Turning to `Cc1ccc(Cn2c(/C=C3\SC(=S)N(CC(=O)O)C3=O)nc3ccc(Cl)cc32)cc1`, the pIC50 was 5.55 in the test on HL-60; 5.82 with PC-3; 5.55 in the test on Raji; 5.40 in the test on MDA-MB-231; 5.00 with A549; 4.96 in the test on HeLa. Further, the inhibition result in the test listed under Homo sapiens [2] and in the test listed under Homo sapiens [4] was “Active” in each case. In [3], the inhibition result is “inactive”.

For the molecule `O=C(O)CN1C(=O)/C(=C/c2nc3ccccc3n2Cc2ccc(F)c(F)c2)SC1=S`, the inhibition entry in the test filed under Homo sapiens [1], in the test filed under Homo sapiens [2] and in the test filed under Homo sapiens [4] was “Active” throughout. For the same molecule, the pIC50 was 5.56 in the test with HL-60; 5.22 in the test on PC-3; 5.14 with Raji; 5.42 with MDA-MB-231; 4.87 with A549; 4.80 in the test on HeLa. Besides, the inhibition result in test [3] was “inactive”.

In the case of `COc1ccc2nc(/C=C3\SC(=S)N(CC(=O)O)C3=O)n(Cc3ccccc3F)c2c1`, the inhibition entry in the test filed under Homo sapiens [1], in the test listed under Homo sapiens [2] and in the test filed under Homo sapiens [4] was “Active” each time. For the same molecule, the pIC50 in the test with HL-60 is 5.19; with PC-3 it was under 4.30; with Raji it was 4.91; in the test with MDA-MB-231, 4.65; in the test on A549, 4.44; in the test on HeLa, 4.55. Also, the inhibition result in [3] is “inactive”.

Turning to `Cc1ccc(Cn2c(/C=C3\SC(=S)N(CC(=O)O)C3=O)nc3ccc(F)cc32)cc1`, the inhibition result in the test listed under Homo sapiens [1], in the test listed under Homo sapiens [2] and in the test listed under Homo sapiens [4] was “Active” each time. In addition, the pIC50 in the test on HL-60 was 5.77; in the test on PC-3 it was 5.24; in the test on Raji, 5.61; in the test on MDA-MB-231 it was 5.41; in the test on A549 it was 5.02; in the test with HeLa it was 5.41. In addition, the inhibition entry in test [3] is “inactive”.

Consider `O=C(O)CN1C(=O)/C(=C/c2nc3ccc(F)cc3n2Cc2ccccc2F)SC1=S`, for which the inhibition result in the test filed under Homo sapiens [1], in the test listed under Homo sapiens [2] and in the test filed under Homo sapiens [4] was “Active” in each case. For the same molecule, the pIC50 in the test on HL-60 was 5.28; in the test with PC-3 it was under 4.30; in the test on Raji it was 4.65; in the test on MDA-MB-231, under 4.30; in the test with A549 it was under 4.30; in the test with HeLa, under 4.30. Further, the inhibition entry in [3] is “inactive”.

With `O=C(O)CN1C(=O)/C(=C/c2nc3ccc(Cl)cc3n2Cc2ccccc2F)SC1=S`, the inhibition entry in the test listed under Homo sapiens [1], in the test filed under Homo sapiens [2] and in the test listed under Homo sapiens [4] was “Active” throughout. Further, the pIC50 in the test with HL-60 is 5.28; in the test on PC-3, 4.76; with Raji, 5.05; with MDA-MB-231, 5.02; with A549, 4.57; in the test on HeLa it was 5.12. Further, in test [3], the inhibition entry is “inactive”.

Regarding `O=C(O)CN1C(=O)/C(=C/c2nc3ccccc3n2CC(=O)c2ccc(Cl)cc2)SC1=S`, the inhibition entry in the test filed under Homo sapiens [1] and in the test listed under Homo sapiens [4] was “Active” throughout. Also, the pIC50 in the test with HL-60 was 5.61; with PC-3 it was 5.19; with Raji, 5.50; in the test on MDA-MB-231 it was 5.95; in the test on A549 it was 5.01; with HeLa it was 4.56. The inhibition entry in test [3] is “inactive”.
